Test results taken from ChEMBL document CHEMBL1955723, “Discovery and synthesis of namalide reveals a new anabaenopeptin scaffold and peptidase inhibitor” (J Med Chem, 2012).
The source made the active and inactive calls. The calls are words filed in the database; no cut-off is given here.

Key:
[1] = Solubility of the compound; assay type: physicochemical
[2] = molecular target: T1, Carboxypeptidase A1 (Bos taurus) (UniProt P00730); test: Inhibition of bovine pancreas carboxypeptidase A using N-(4-methoxyphenylazoformyl)-phenylalanine as substrate at 30 uM after 5 mins by colorimetry
T1 sequence (whole entry): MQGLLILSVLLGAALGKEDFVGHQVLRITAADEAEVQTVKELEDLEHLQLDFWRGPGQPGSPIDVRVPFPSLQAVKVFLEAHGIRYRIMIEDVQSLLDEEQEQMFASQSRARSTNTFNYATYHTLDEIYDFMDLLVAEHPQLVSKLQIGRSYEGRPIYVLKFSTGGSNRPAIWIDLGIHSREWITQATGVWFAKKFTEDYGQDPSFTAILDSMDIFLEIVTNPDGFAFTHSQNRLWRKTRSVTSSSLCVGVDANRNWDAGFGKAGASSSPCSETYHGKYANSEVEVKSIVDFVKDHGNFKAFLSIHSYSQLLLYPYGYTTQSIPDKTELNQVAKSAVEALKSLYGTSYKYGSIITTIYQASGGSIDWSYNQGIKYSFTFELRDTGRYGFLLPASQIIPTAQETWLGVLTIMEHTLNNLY

[3] = Inhibition of alpha chymotrypsin using N-benzoyl-L-tyrosine ethyl ester as substrate at 60 ug/mL after 5 mins by colorimetry
Outline: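 α-Chymotrypsin, 1 U, 25 °C, in a 10 mm quartz cuvette, 200 μL final; inhibitor from DMSO (typically 1 mM stock, 10 μL) or DMSO alone. Absorbance read at 256 nm after 5 min incubation; tested up to 60 μg/mL.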

[4] = molecular target: T2, Carboxypeptidase B2 (Homo sapiens) (UniProt Q96IY4); test: Inhibition of carboxypeptidase U at 60 ug/mL
T2 sequence (whole entry): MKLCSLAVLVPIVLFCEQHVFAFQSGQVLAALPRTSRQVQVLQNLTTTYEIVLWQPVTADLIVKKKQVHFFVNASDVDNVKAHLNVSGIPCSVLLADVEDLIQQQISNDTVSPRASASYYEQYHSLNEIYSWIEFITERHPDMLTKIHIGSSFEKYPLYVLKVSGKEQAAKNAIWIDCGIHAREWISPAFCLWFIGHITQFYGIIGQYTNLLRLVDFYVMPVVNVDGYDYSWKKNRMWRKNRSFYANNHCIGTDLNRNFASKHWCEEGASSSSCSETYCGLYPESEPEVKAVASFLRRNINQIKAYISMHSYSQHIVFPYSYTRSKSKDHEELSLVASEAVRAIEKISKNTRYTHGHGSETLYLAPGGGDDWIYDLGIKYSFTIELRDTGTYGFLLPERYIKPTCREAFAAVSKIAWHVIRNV
Outline: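 CPU (activated TAFI) assayed with a commercial TAFIa kit per manufacturer's instructions, run like the CPA/chymotrypsin assays; compounds tested up to 60 μg/mL.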

[5] = molecular target: T3, Carboxypeptidase A1 (Bos taurus, UniProt P00730); test: Inhibition of bovine pancreas carboxypeptidase A using N-(4-methoxyphenylazoformyl)-phenylalanine as substrate after 5 mins by colorimetry
T3 sequence (P00730 whole entry): T1 sequence (whole entry)
Outline: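 Bovine pancreas CPA, 1 U, 25 °C, 200 μL final; inhibitor added from DMSO (typically 1 mM stock, 10 μL) or DMSO alone. Absorbance at 350 nm after 5 min. Curves fitted to %inhibition=[…].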

Row | SMILES | solubility [1] | inhibition [2] | inhibition [3] | inhibition [4] | IC50 [5]
1 | CC[C@@H](C)[C@@H]1NC(=O)[C@H](NC(=O)N[C@@H](Cc2ccccc2)C(=O)O)CCCCNC(=O)[C@H](Cc2ccccc2)NC1=O | Insoluble | inactive |  |  | 
2 | CC[C@H](C)[C@H](NC(=O)[C@@H](CCCCN)NC(=O)N[C@@H](Cc1ccccc1)C(=O)O)C(=O)N[C@@H](Cc1ccccc1)C(N)=O |  |  | inactive | inactive | 4500 nM
3 | CC[C@H](C)[C@@H]1NC(=O)[C@H](NC(=O)N[C@@H](Cc2ccccc2)C(=O)O)CCCCNC(=O)[C@H](Cc2ccccc2)NC(=O)[C@H]([C@@H](C)CC)NC(=O)[C@H](NC(=O)N[C@@H](Cc2ccccc2)C(=O)O)CCCCNC(=O)[C@H](Cc2ccccc2)NC1=O |  | inactive |  |  | 
4 | CC[C@H](C)[C@@H]1NC(=O)[C@H](N)CCCCNC(=O)[C@H](Cc2ccccc2)NC1=O |  | inactive | inactive | inactive | 

Other lines, results leading:

Row | solubility [1] | inhibition [2] | inhibition [3] | inhibition [4] | IC50 [5] | SMILES
5 |  |  | inactive | inactive | 250 nM | CC[C@H](C)[C@@H]1NC(=O)[C@H](NC(=O)N[C@@H](Cc2ccccc2)C(=O)O)CCCCNC(=O)[C@H](Cc2ccccc2)NC1=O [NAMALIDE]
6 |  | inactive | inactive | inactive |  | CC[C@H](C)[C@@H]1NC(=O)[C@@H](NC(=O)N[C@@H](Cc2ccccc2)C(=O)O)CCCCNC(=O)[C@H](Cc2ccccc2)NC1=O
